The text below walks through data of ChEMBL document CHEMBL1135824, “Interaction of designed sulfated flavanoids with antithrombin: lessons on the design of organic activators” (J Med Chem, 2002).

Series [1] in a line: Dissociation constant of CS-Antithrombin interaction at 25 degree Celsius 20 mM sodium phosphate buffer at pH 6.0 at 0 uM. Format: functional.
Series [2] is described as follows: Dissociation constant of CS-Antithrombin interaction at 25 degree Celsius 20 mM sodium phosphate buffer at pH 6.0 at 10 uM. Type of series: functional. In short, it runs like this: (§1)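 Competitive titration of CS into plasma antithrombin–TNS complex with tetrasaccharide EFGH″ held at a fixed level, much above antithrombin. Competitor levels spanned 0.67–6.7 × its own antithrombin KD. Run at 25 °C in 20 mM sodium phosphate, 0.1 mM EDTA, 0.1% PEG 8000, pH 6.0, I 0.025. Read-out was the decrease in TNS fluorescence with rising CS. Antithrombin was freshly diluted from pH 7.4 stock.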

The nature of series [3]: Dissociation constant of CS-Antithrombin interaction at 25 degree Celsius 20 mM sodium phosphate buffer at pH 6.0 at 20 uM. Format: functional. Put shortly:
as §1

Series [4] is described as follows: Dissociation constant of CS-Antithrombin interaction at 25 degree Celsius 20 mM sodium phosphate buffer at pH 6.0 at 3.0 uM. Type of series: functional. In short, it runs like this:
as §1

The nature of series [5]: Dissociation constant of CS-Antithrombin interaction at 25 degree Celsius 20 mM sodium phosphate buffer at pH 6.0 at 30 uM. Format: functional. In short, it runs like this: as §1
Series [6] in a line: Dissociation constant of CS-Antithrombin interaction at 25 degree Celsius 20 mM sodium phosphate buffer at pH 6.0 at 4.5 uM. Format: functional. Put shortly: as §1
The nature of series [7]: Effect (1 uM) on observed rate constant that accelerated inhibition of factor Xa by antithrombin-CS (0 uM) complex.
A short description of series [8]: Effect (2 uM)on second-order rate constant that accelerated inhibition of factor Xa by antithrombin-CS (0 uM) complex.
The nature of series [9]: Effect (2 uM)on second-order rate constant that accelerated inhibition of factor Xa by antithrombin-CS (50 uM)complex.
The nature of series [10]: Effect (0 uM) on second-order rate constant that accelerated inhibition of factor Xa by antithrombin-CS (50 uM)complex.
Series [11] in a line: Effect (1 uM) on second-order rate constant that accelerated inhibition of factor Xa by antithrombin-CS (50 uM)complex.
Series [12] can be described thus: Effect (4 uM) on second-order rate constant that accelerated inhibition of factor Xa by antithrombin-CS (0 uM) complex.
A short description of series [13]: Effect (4 uM) on second-order rate constant that accelerated inhibition of factor Xa by antithrombin-CS (50 uM)complex.
Series [14] can be described thus: Non ionic interaction with plasma antithrombin at 25 degree Celsius in 20 mM sodium phosphate buffer at a pH 7.4. Format: ADME, cell-free.
Series [15] is described as follows: Observed dissociation constant of interaction with plasma antithrombin at 25 degree Celsius in 20 mM sodium phosphate buffer at a pH 7.4. Type of series: ADME, cell-free. Put shortly:
(§2)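 Human plasma antithrombin (1 µM) with TNS (5 µM) was titrated with the sulfated flavanoid. Buffer was 20 mM sodium phosphate, 0.1 mM EDTA, 0.1% PEG 8000, at pH 6.0 (I 0.025) or 7.4 (I 0.035). Fluorescence decrease was read at 432 nm (excitation 330 nm). KD came from fitting to a quadratic equilibrium binding equation.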

Series [16] can be described thus: Non ionic interaction with plasma antithrombin at 25 degree Celsius in 20 mM sodium phosphate buffer at a pH 6.0. Type of series: ADME, cell-free.
Series [17] is described as follows: Observed dissociation constant of interaction with plasma antithrombin at 25 degree Celsius in 20 mM sodium phosphate buffer at a pH 6.0. Type of series: ADME, cell-free. Put shortly: as §2
Series [18] deals with Coagulation factor X (Homo sapiens) (UniProt P00742). Put plainly: Second order rate constant for antithrombin inhibition of factor Xa in the presence of activator determined.
Sequence of Coagulation factor X (Homo sapiens) (P00742 41-179 limits assumed): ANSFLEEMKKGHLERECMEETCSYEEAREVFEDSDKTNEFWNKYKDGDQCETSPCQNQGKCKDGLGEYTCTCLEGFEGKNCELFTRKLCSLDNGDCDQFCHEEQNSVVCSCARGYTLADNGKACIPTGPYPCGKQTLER
Sequence of Coagulation factor X (Homo sapiens) (P00742 235-488 limits assumed): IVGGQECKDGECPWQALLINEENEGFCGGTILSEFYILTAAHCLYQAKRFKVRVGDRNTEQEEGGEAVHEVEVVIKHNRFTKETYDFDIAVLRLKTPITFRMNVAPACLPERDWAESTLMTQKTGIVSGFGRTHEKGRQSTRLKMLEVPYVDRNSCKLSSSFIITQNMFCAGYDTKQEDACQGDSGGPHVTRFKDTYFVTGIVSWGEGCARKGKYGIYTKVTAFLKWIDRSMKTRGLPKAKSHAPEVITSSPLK
Experiment in series [19]: as above

As for `CO[C@H]1O[C@H](COS(=O)(=O)O)[C@@H](O[C@H]2O[C@@H](C(=O)O)[C@@H](O[C@H]3O[C@H](COS(=O)(=O)O)[C@@H](O[C@H]4O[C@H](C(=O)O)C[C@H](O)[C@H]4O)[C@H](OS(=O)(=O)O)[C@H]3NS(=O)(=O)O)[C@H](O)[C@H]2OS(=O)(=O)O)[C@H](OS(=O)(=O)O)[C@H]1OS(=O)(=O)O`, the KCS, APP in series [1] turned out to be 3.5 µM; in series [2] it was 3.1 µM; in series [3] it was 3.2 µM; in series [4], 4.8 µM; in series [5], 2.1 µM; in [6], 3.5 µM. Also, the second-order rate constant in series [7] was determined as 2400 M⁻¹ s⁻¹; in series [8], 3200 M⁻¹ s⁻¹; in series [9], 4700 M⁻¹ s⁻¹; in series [10] it was 2000 M⁻¹ s⁻¹; in [11], 4300 M⁻¹ s⁻¹; in [12], 6400 M⁻¹ s⁻¹. The compound further displayed a second-order rate constant in series [13] of 7400 M⁻¹ s⁻¹.

Turning to `O=S(=O)(O)Oc1cc2c(c(OS(=O)(=O)O)c1)C[C@@H](OS(=O)(=O)O)[C@@H](c1ccc(OS(=O)(=O)O)c(OS(=O)(=O)O)c1)O2`, the Kd in [14] turned out to be 1100 µM; in series [15], 32.3 µM; in series [16] it was 380 µM; in series [17], 10.7 µM. In addition, in series [18], the K ACT came to 3380 M⁻¹ s⁻¹.

Regarding `O=S(=O)(O)Oc1cc2c(c(OS(=O)(=O)O)c1)C[C@H](OS(=O)(=O)O)[C@@H](c1ccc(OS(=O)(=O)O)c(OS(=O)(=O)O)c1)O2`, the Kd was 2200 µM in [14], 17.9 µM in series [15], 1000 µM in series [16] and 3.5 µM in series [17]. In addition, the K ACT in [18] amounted to 6750 M⁻¹ s⁻¹.

In turn, `O=S(=O)(O)Oc1cc2c(c(OS(=O)(=O)O)c1)C[C@@H](OS(=O)(=O)O)[C@H](c1ccc(OS(=O)(=O)O)c(OS(=O)(=O)O)c1)O2` (racemic) had a KD non ionic in [16] of 470 µM. Further, the Kd in series [17] was 26.1 µM. Also, in series [19], the kACT came out at 2770 M⁻¹ s⁻¹.

Broadly, the Kd is the concentration at which binding is half-saturated.
